Assay results from ChEMBL document CHEMBL1671832, “Discovery of novel cyanamide-based inhibitors of cathepsin C” (ACS Med Chem Lett, 2011).

Experiments:
[1] = molecular target: Dipeptidyl peptidase 1 (Homo sapiens, UniProt P53634); assay: Inhibition of human recombinant cathepsin C after 1 hr
[2] = molecular target: T1, Cathepsin K (Homo sapiens, UniProt P43235); assay: Inhibition of human recombinant cathepsin K after 1 hr
T1 sequence (P43235 whole entry): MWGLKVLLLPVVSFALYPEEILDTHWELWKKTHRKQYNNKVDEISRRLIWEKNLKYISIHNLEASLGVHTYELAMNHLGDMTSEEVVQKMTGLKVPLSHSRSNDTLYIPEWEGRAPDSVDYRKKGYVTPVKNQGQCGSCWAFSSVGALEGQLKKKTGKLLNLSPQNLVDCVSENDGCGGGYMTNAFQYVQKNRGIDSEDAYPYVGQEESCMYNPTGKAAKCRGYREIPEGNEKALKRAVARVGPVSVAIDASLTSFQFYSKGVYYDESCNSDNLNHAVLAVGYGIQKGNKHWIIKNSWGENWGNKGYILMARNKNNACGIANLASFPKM

[3] = molecular target: Cathepsin B (Homo sapiens, UniProt P07858); assay: Inhibition of human recombinant cathepsin B after 1 hr
[4] = molecular target: Procathepsin L (Homo sapiens, UniProt P07711); assay: Inhibition of human recombinant cathepsin L after 1 hr
[5] = molecular target: Cathepsin S (Homo sapiens, UniProt P25774); assay: Inhibition of human recombinant cathepsin S after 1 hr
[6] = Metabolic stability in rat plasma assessed as compound remaining after 30 mins by HPLC analysis; assay type: ADME, cell-free; conditions: read-out: Stability
Summary of the method: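 Compound was incubated in rat plasma for 30 min, then % compound remaining was determined. Values are the mean of two or more independent assays.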

[7] = test system: Plasma; assay: Metabolic stability in rat plasma in presence of rat serum albumin; assay type: ADME, cell-free
[8] = test system: Plasma; assay: Metabolic stability in rat plasma in presence of free cysteine; assay type: ADME, cell-free
[9] = test system: Plasma; assay: Metabolic stability in rat plasma in presence of glutathione; assay type: ADME, cell-free
[10] = test system: Plasma; assay: Metabolic stability in rat plasma in presence of broad spectrum esterase inhibitor; assay type: ADME, cell-free
[11] = test system: Rattus norvegicus; assay: Bioavailability in rat at 1 mg/kg, iv and 2 mg/kg, po; assay type: ADME, organism-based; conditions: in vivo
[12] = test system: Rattus norvegicus; assay: AUC in rat at 2 mg/kg, po; assay type: ADME, organism-based, Plasma; set-up: dose 2 mg/kg, route oral; conditions: in vivo
[13] = Volume of distribution at steady state in rat at 1 mg/kg, iv and 2 mg/kg, po; assay type: ADME, organism-based; conditions: in vivo, read-out: Vdss
[14] = Half life in rat at 1 mg/kg, iv and 2 mg/kg, po; assay type: ADME, organism-based; conditions: in vivo
[15] = Bioavailability in mouse at 5 mg/kg, iv and 20 mg/kg, po; assay type: ADME, organism-based; conditions: in vivo
[16] = Volume of distribution at steady state in mouse at 5 mg/kg, iv and 20 mg/kg, po; assay type: ADME, organism-based; conditions: in vivo, read-out: Vdss
[17] = Plasma clearance in mouse at 5 mg/kg, iv and 20 mg/kg, po; assay type: ADME, organism-based
[18] = Half life in mouse at 5 mg/kg, iv and 20 mg/kg, po; assay type: ADME, organism-based; conditions: in vivo
[19] = Bioavailability in dog at 5 mg/kg, iv and 10 mg/kg, po; assay type: ADME, organism-based, Canis lupus familiaris; conditions: in vivo
[20] = AUC in dog at 10 mg/kg, po; assay type: ADME, organism-based, Canis lupus familiaris; set-up: dose 10 mg/kg, route oral; conditions: plasma
[21] = Volume of distribution at steady state in dog at 5 mg/kg, iv and 10 mg/kg, po; assay type: ADME, organism-based, Canis lupus familiaris; conditions: in vivo, read-out: Vdss
[22] = Plasma clearance in dog at 5 mg/kg, iv and 10 mg/kg, po; assay type: ADME, organism-based, Canis lupus familiaris
[23] = Half life in dog at 5 mg/kg, iv and 10 mg/kg, po; assay type: ADME, organism-based, Canis lupus familiaris; conditions: in vivo
[24] = test system: Mus musculus; assay: In vivo inhibition of cathepsin C in C57BL/6J mouse plasma assessed as cleavage of H-Gly-Arg)2 R110 at 30 mg/kg, po after 30 mins; assay type: functional; set-up: scale not given: the % may be the effect or the level left
Summary of the method: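 Female/male not stated; mice dosed orally at 30 mg/kg (n = 5). Plasma cathepsin C activity was read as cleavage of (H-Gly-Arg)2 R110 substrate at 10 μM, sampled 30 min post-dose as part of a time course.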

[25] = test system: Mus musculus; assay: In vivo inhibition of cathepsin C in C57BL/6J mouse lung homogenates assessed as cleavage of H-Gly-Arg)2 R110 at 30 mg/kg, po after 0.5 hrs; assay type: functional; set-up: scale not given: the % may be the effect or the level left
Summary of the method: (§1)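 Oral dose of 30 mg/kg to C57BL/6J mice, n = 5 per group. Crude lung homogenate was taken at 0.5, 1.5 and 3 h. Cathepsin C activity was measured by cleavage of (H-Gly-Arg)2 R110 at 10 μM and expressed as % inhibition.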

[26] = test system: Mus musculus; assay: In vivo inhibition of cathepsin C in C57BL/6J mouse lung homogenates assessed as cleavage of H-Gly-Arg)2 R110 at 30 mg/kg, po after 1.5 hrs; assay type: functional; set-up: scale not given: the % may be the effect or the level left; summary of the method: as §1
[27] = test system: Mus musculus; assay: In vivo inhibition of cathepsin C in C57BL/6J mouse lung homogenates assessed as cleavage of H-Gly-Arg)2 R110 at 30 mg/kg, po after 3 hrs; assay type: functional; set-up: scale not given: the % may be the effect or the level left; summary of the method: as §1
[28] = test system: Mus musculus; assay: In vivo inhibition of cathepsin C in C57BL/6J mouse lung homogenates assessed as cleavage of H-Gly-Arg)2 R110 at 30 mg/kg administered intranasally after 0.5 hrs; assay type: functional; set-up: scale not given: the % may be the effect or the level left
[29] = test system: Mus musculus; assay: In vivo inhibition of cathepsin C in C57BL/6J mouse lung homogenates assessed as cleavage of H-Gly-Arg)2 R110 at 30 mg/kg administered intranasally after 1.5 hrs; assay type: functional; set-up: scale not given: the % may be the effect or the level left
[30] = test system: Mus musculus; assay: In vivo inhibition of cathepsin C in C57BL/6J mouse lung homogenates assessed as cleavage of H-Gly-Arg)2 R110 at 30 mg/kg administered intranasally after 3 hrs; assay type: functional; set-up: scale not given: the % may be the effect or the level left

Chain of Dipeptidyl peptidase 1 (P53634 25-134 limits assumed): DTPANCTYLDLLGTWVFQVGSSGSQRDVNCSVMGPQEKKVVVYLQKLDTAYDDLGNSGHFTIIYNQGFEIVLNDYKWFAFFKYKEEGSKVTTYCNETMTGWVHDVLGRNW
Chain of Dipeptidyl peptidase 1 (P53634 231-394 limits assumed): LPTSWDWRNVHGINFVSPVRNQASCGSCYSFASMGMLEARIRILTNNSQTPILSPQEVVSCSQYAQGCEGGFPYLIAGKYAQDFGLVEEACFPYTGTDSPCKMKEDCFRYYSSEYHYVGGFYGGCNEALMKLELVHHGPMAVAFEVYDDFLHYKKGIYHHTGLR
Chain of Dipeptidyl peptidase 1 (P53634 395-463 limits assumed): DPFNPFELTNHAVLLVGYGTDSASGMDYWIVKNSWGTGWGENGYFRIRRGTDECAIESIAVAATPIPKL
Chain of Procathepsin L (P07711 whole entry): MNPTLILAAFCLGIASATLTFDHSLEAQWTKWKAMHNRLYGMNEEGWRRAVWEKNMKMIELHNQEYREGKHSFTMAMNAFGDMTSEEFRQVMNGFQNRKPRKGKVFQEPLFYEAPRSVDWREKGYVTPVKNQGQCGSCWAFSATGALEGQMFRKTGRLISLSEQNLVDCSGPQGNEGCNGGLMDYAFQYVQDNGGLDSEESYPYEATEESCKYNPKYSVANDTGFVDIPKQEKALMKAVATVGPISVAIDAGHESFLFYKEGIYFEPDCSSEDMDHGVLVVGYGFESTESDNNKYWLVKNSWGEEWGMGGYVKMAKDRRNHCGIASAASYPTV
Chain of Cathepsin S (P25774 whole entry): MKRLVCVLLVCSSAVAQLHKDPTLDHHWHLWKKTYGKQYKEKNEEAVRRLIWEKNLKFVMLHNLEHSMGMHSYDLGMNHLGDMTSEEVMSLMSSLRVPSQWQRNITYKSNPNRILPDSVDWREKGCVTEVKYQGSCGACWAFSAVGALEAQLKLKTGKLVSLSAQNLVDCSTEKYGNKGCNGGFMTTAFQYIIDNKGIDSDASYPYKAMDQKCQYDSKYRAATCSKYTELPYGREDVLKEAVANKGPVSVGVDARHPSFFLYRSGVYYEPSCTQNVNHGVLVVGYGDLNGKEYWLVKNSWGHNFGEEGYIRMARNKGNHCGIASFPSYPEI

| SMILES | IC50 [1] | IC50 [2] | IC50 [3] | IC50 [4] | IC50 [5] | remaining at 0.5 h [6] | also measured |
| --- | --- | --- | --- | --- | --- | --- | --- |
| N#CN1CCC(CCc2ccccc2)C1 (centres undefined) | 2000 nM | 1260 nM | 5010 nM | 631 nM | 1580 nM | 13% |  |
| N#CN1CCCC(CCc2ccccc2)C1 (centres undefined) | > 25100 nM | 10000 nM |  |  | 7940 nM |  |  |
| N#CN1CC[C@H](NS(=O)(=O)c2ccccc2)C1 | 316 nM | 31.6 nM | 3980 nM |  | 501 nM | 48% |  |
| N#CN1CC[C@@H](NS(=O)(=O)c2ccccc2)C1 | 316 nM | 200 nM | 10000 nM |  | 1580 nM | 30% |  |
| N#CN1CC[C@@H](NC(=O)c2ccc(F)cc2)C1 | 2510 nM | 63.1 nM | 3980 nM |  | 12600 nM |  |  |
| N#CN1CC[C@@H](NC(=O)Nc2ccccc2)C1 | 1000 nM |  | 1260 nM | 1260 nM | 3980 nM |  |  |
| N#CN1CC[C@@H](NS(=O)(=O)c2cccc(Br)c2)C1 | 7.94 nM | 7.94 nM | 6310 nM | 39.8 nM | 316 nM | 18% | Stability [7]: Stable; Stability [8]: Stable; Stability [9]: Stable; Stability [10]: Stable |
| COc1ccc(OC)c(S(=O)(=O)N[C@@H]2CCN(C#N)C2)c1 | 10 nM | 79.4 nM | 12600 nM | 1260 nM | 2000 nM | 23% |  |
| N#CN1CC[C@@H](NS(=O)(=O)c2cc(Br)ccc2Br)C1 | < 0.398 nM | 2 nM | 1580 nM | 25.1 nM | 126 nM | 18% |  |
| O=CN1CC[C@@H](NS(=O)(=O)c2cccc(Br)c2)C1 | > 25100 nM | 5010 nM | > 25100 nM | 12600 nM | > 25100 nM | 95% |  |
| CC(C)(C)OC(=O)N1CC[C@@H](NS(=O)(=O)c2cccc(Br)c2)C1 | > 25100 nM | > 25100 nM | > 25100 nM | > 25100 nM | > 25100 nM | ≥ 100% |  |
| C[C@@H]1C[C@@H](NS(=O)(=O)c2cccc(Br)c2)CN1C#N | 15800 nM | 1000 nM | > 25100 nM | 2510 nM | 15800 nM | 45% |  |
| COc1ccc(OC)c(S(=O)(=O)N[C@@H]2C[C@@H](C)N(C#N)C2)c1 | > 25100 nM | > 25100 nM | > 25100 nM | > 25100 nM | > 25100 nM | 88% |  |
| C[C@H]1C[C@@H](NS(=O)(=O)c2cccc(Br)c2)CN1C#N | 158 nM | 251 nM | > 25100 nM | 3160 nM | 3980 nM |  |  |
| COc1ccc(OC)c(S(=O)(=O)N[C@@H]2C[C@H](C)N(C#N)C2)c1 | 126 nM | 631 nM | > 25100 nM | 3160 nM | 15800 nM |  |  |
| C[C@H]1C[C@@H](NS(=O)(=O)c2cc(Br)ccc2Br)CN1C#N | 3.16 nM | 39.8 nM | > 25100 nM | 501 nM | 1000 nM | 88% | F [11]: 8%; AUC [12]: 7 ng·h/mL; Vd [13]: 3.1 L/kg; half-life [14]: 12 min; bioavailability [15]: 1%; Vd [16]: 0.4 L/kg; clearance [17]: 16 mL/min/kg; half-life [18]: 12 min; bioavailability [19]: 20%; AUC [20]: 1180 ng·h/mL; Vd [21]: 1.3 L/kg; clearance [22]: 29 mL/min/kg; half-life [23]: 42 min; Activity [24]: 35%; Activity [25]: 32%; Activity [26]: 16%; Activity [27]: 28%; Activity [28]: 53%; Activity [29]: 66%; Activity [30]: 85% |
| N#CN1CCCC1 [CYANO-PYRROLIDINE] | > 25100 nM | 3980 nM | > 25100 nM | 1580 nM | 25100 nM |  |  |
